# Source: ChEMBL document CHEMBL3621107, “Ring fusion strategy for synthesis and lead optimization of sulfur-substituted anthra[1,2-c][1,2,5]thiadiazole-6,11-dione derivatives as promising scaffold of antitumor agents” (Eur J Med Chem, 2015)
# Tests used:
# M14 = test: Cytotoxicity against human M14 cells assessed as cell growth at 10 uM after 48 hrs by SRB assay relative to control; type: functional; settings: M14, 48 h, read-out: Activity
# How it was run: (§1)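 First-stage NCI-60 screen by the NCI Developmental Therapeutics Program. Each compound was tested once at a single concentration of 10 μM against the 60-cell-line panel. Growth percentage was reported for each cell line.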
# MDA-MB-435 = test: Cytotoxicity against human MDA-MB-435 cells assessed as cell growth at 10 uM after 48 hrs by SRB assay relative to control; type: functional; settings: MDA-MB-435, 48 h, read-out: Activity
# How it was run: (§2)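 First-stage NCI DTP one-dose screen against the 60 human tumour cell line panel. Compounds were tested at a single 10 μM level, and results are given as growth percentage.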
# SK-MEL-28 = test: Cytotoxicity against human SK-MEL-28 cells assessed as cell growth at 10 uM after 48 hrs by SRB assay relative to control; type: functional; settings: SK-MEL-28, 48 h, read-out: Activity; how it was run: as §2
# UACC-257 = test: Cytotoxicity against human UACC257 cells assessed as cell growth at 10 uM after 48 hrs by SRB assay relative to control; type: functional; settings: UACC-257, 48 h, read-out: Activity
# How it was run: (§3)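 NCI-60 one-dose screen run by NCI DTP: each cell line exposed to a single 10 µM dose, and percentage growth recorded against untreated growth.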
# OVCAR-8 = test: Cytotoxicity against human OVCAR8 cells assessed as cell growth at 10 uM after 48 hrs by SRB assay relative to control; type: functional; settings: OVCAR-8, 48 h, read-out: Activity; how it was run: as §2
# SK-OV-3 = test: Cytotoxicity against human SKOV3 cells assessed as cell growth at 10 uM after 48 hrs by SRB assay relative to control; type: functional; settings: SK-OV-3, 48 h, read-out: Activity; how it was run: as §2
# A498 = test: Cytotoxicity against human A498 cells assessed as cell growth at 10 uM after 48 hrs by SRB assay relative to control; type: functional; settings: A498, 48 h, read-out: Activity; how it was run: as §1
# SN12C = test: Cytotoxicity against human SN12C cells assessed as cell growth at 10 uM after 48 hrs by SRB assay relative to control; type: functional; settings: read-out: Activity; how it was run: as §2
# UO-31 = test: Cytotoxicity against human UO31 cells assessed as cell growth at 10 uM after 48 hrs by SRB assay relative to control; type: functional; settings: UO-31, 48 h, read-out: Activity; how it was run: as §3
# DU-145 [1] = test: Cytotoxicity against human DU145 cells assessed as cell growth at 10 uM after 48 hrs by SRB assay relative to control; type: functional; settings: DU-145, 48 h, read-out: Activity; how it was run: as §1
# MCF7 = test: Cytotoxicity against human MCF7 cells assessed as cell growth at 10 uM after 48 hrs by SRB assay relative to control; type: functional; settings: MCF7, 48 h, read-out: Activity; how it was run: as §1
# PC-3 [2] = test: Cytotoxicity against human PC3 cells after 48 hrs by SRB assay; type: functional, cell-based; settings: PC-3, 48 h
# How it was run: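 Second-stage NCI-60 panel run by the NCI Developmental Therapeutics Program, covering nine tumour subpanels. Five concentrations were tested: 0.01, 0.1, 1, 10 and 100 μM. Percentage growth at each level was plotted against log10 drug concentration. GI50, TGI and LC50 were read from these dose-response curves. Subpanel MID values were divided into the full-panel MID to give selectivity ratios.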
# DU-145 [3] = test: Cytotoxicity against human DU145 cells after 72 hrs by MTT assay; type: functional, cell-based; settings: for IC50: DU-145, 72 h
# How it was run: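 DU-145 cells grown in RPMI-1640 with 5% heat-inactivated fetal calf serum at 37 °C, 5% CO2. About 2×10^3 cells per well were seeded and incubated for 24 h. Compounds were dissolved in DMSO freshly and diluted into medium (vehicle 0.1% DMSO), then cells were exposed for 72 h. MTT was added for 3 h at 37 °C and absorbance read at 570 nm.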
# K562 = test: Cytotoxicity against human K562 cells assessed as cell growth at 10 uM after 48 hrs by SRB assay relative to control; type: functional; settings: K562, 48 h, read-out: Activity; how it was run: as §1
# RPMI-8226 = test: Cytotoxicity against human RPMI8226 cells assessed as cell growth at 10 uM after 48 hrs by SRB assay relative to control; type: functional; settings: RPMI-8226, 48 h, read-out: Activity; how it was run: as §2
# SR = test: Cytotoxicity against human SR cells assessed as cell growth at 10 uM after 48 hrs by SRB assay relative to control; type: functional; settings: read-out: Activity; how it was run: as §3
# A549 = test: Cytotoxicity against human A549 cells assessed as cell growth at 10 uM after 48 hrs by SRB assay relative to control; type: functional; settings: A549, 48 h, read-out: Activity; how it was run: as §1
# HOP-62 = test: Cytotoxicity against human HOP62 cells assessed as cell growth at 10 uM after 48 hrs by SRB assay relative to control; type: functional; settings: HOP-62, 48 h, read-out: Activity; how it was run: as §1
# NCI-H226 = test: Cytotoxicity against human NCI-H226 cells assessed as cell growth at 10 uM after 48 hrs by SRB assay relative to control; type: functional; settings: NCI-H226, 48 h, read-out: Activity; how it was run: as §2
# NCI-H23 = test: Cytotoxicity against human NCI-H23 cells assessed as cell growth at 10 uM after 48 hrs by SRB assay relative to control; type: functional; settings: NCI-H23, 48 h, read-out: Activity; how it was run: as §2
# HCC 2998 = test: Cytotoxicity against human HCC2998 cells assessed as cell growth at 10 uM after 48 hrs by SRB assay relative to control; type: functional; settings: HCC 2998, 48 h, read-out: Activity; how it was run: as §1
# HCT-116 = test: Cytotoxicity against human HCT116 cells assessed as cell growth at 10 uM after 48 hrs by SRB assay relative to control; type: functional; settings: HCT-116, 48 h, read-out: Activity; how it was run: as §1
# KM12 = test: Cytotoxicity against human KM12 cells assessed as cell growth at 10 uM after 48 hrs by SRB assay relative to control; type: functional; settings: KM12, 48 h, read-out: Activity; how it was run: as §1
# SF-539 = test: Cytotoxicity against human SF539 cells assessed as cell growth at 10 uM after 48 hrs by SRB assay relative to control; type: functional; settings: SF-539, 48 h, read-out: Activity; how it was run: as §2
# SNB-19 = test: Cytotoxicity against human SNB19 cells assessed as cell growth at 10 uM after 48 hrs by SRB assay relative to control; type: functional; settings: SNB-19, 48 h, read-out: Activity; how it was run: as §3
# U-251 = test: Cytotoxicity against human U251 cells assessed as cell growth at 10 uM after 48 hrs by SRB assay relative to control; type: functional; settings: U-251, 48 h, read-out: Activity; how it was run: as §3
# PC-3 [4] = test: Cytotoxicity against human PC3 cells assessed as cell growth at 10 uM after 48 hrs by SRB assay relative to control; type: functional; settings: PC-3, 48 h, read-out: Activity; how it was run: as §2
# BT-549 = test: Cytotoxicity against human BT549 cells assessed as cell growth at 10 uM after 48 hrs by SRB assay relative to control; type: functional; settings: BT-549, 48 h, read-out: Activity; how it was run: as §1
# NCI-H522 = test: Cytotoxicity against human NCI-H522 cells assessed as cell growth at 10 uM after 48 hrs by SRB assay relative to control; type: functional; settings: NCI-H522, 48 h, read-out: Activity; how it was run: as §2
SMILES,growth at 10 µM (M14) [%],growth at 10 µM (MDA-MB-435) [%],growth at 10 µM (SK-MEL-28) [%],growth at 10 µM (UACC-257) [%],growth at 10 µM (OVCAR-8) [%],growth at 10 µM (SK-OV-3) [%],growth at 10 µM (SN12C) [%],growth at 10 µM (UO-31) [%],growth at 10 µM (MCF7) [%],IC50 (PC-3 [2]) [µM],IC50 (DU-145 [3]) [µM],growth at 10 µM (A549) [%],growth at 10 µM (HOP-62) [%],growth at 10 µM (NCI-H226) [%],growth at 10 µM (NCI-H23) [%],growth at 10 µM (HCC 2998) [%],growth at 10 µM (HCT-116) [%],growth at 10 µM (SF-539) [%],growth at 10 µM (SNB-19) [%],growth at 10 µM (U-251) [%],further results
O=C1c2ccccc2C(=O)c2c1ccc1nsnc21,74.5,-87.9,15.5,-83.1,-10.1,101,-73.3,-79.3,-50.7,2.5,7.41,104,-100,97.8,16.1,-0.74,-50,-47.1,79,-89.3,growth at 10 µM (A498): 130%; growth at 10 µM (DU-145 [1]): 40.8%; growth at 10 µM (K562): 49.6%; growth at 10 µM (RPMI-8226): -28%; growth at 10 µM (SR): 4.96%; growth at 10 µM (KM12): 98.6%
CC(C)Sc1cc2c(c3nsnc13)C(=O)c1ccccc1C2=O,-31.5,-79.3,-8.32,-91.7,-22.6,,-28.6,-28.4,-68.8,3.69,4.53,-8.14,13.2,10.2,-42.2,21,-36.7,-47,21.9,-23.1,growth at 10 µM (PC-3 [4]): -13.4%; growth at 10 µM (DU-145 [1]): 6.66%; growth at 10 µM (BT-549): 10.8%; Activity (DU-145 [3]): Dose-dependent effect; growth at 10 µM (K562): -26.2%; growth at 10 µM (RPMI-8226): -38%; growth at 10 µM (SR): -48%; growth at 10 µM (NCI-H522): -59.5%; growth at 10 µM (KM12): 19.3%
O=C1c2ccccc2C(=O)c2c1cc(Sc1cccc(Cl)c1)c1nsnc21,-76.4,-82.3,25,-84.6,-22.9,95.4,-66.2,-74.8,-69.4,5.64,1.75,107,42.1,78.1,-26.9,102,-67.8,-52.7,56.9,-69.5,growth at 10 µM (BT-549): 36.2%; growth at 10 µM (NCI-H522): 7.18%
CCOc1cccc(Sc2cc3c(c4nsnc24)C(=O)c2ccccc2C3=O)c1,104,106,112,126,112,99.4,105,76.7,78.8,> 15,> 15,111,91.9,90.5,94.1,105,101,93.7,103,110,growth at 10 µM (BT-549): 104%; growth at 10 µM (NCI-H522): 98.2%
